From ChEMBL document CHEMBL3272012, “5-(Tetradecyloxy)-2-furancarboxylic acid and related hypolipidemic fatty acid-like alkyloxyarylcarboxylic acids” (J Med Chem, 1977)
One block for each compound: values may come before it.

Experiments:
Rattus norvegicus [1] = assay: Hypolipidemic activity in Wistar rat assessed as reduction in plasma triglyceride level at 428 umol/kg/day administered through diet for 10 days; type: functional; settings: 240 h
Rattus norvegicus [2] = assay: Hypolipidemic activity in Wistar rat assessed as reduction in plasma cholesterol level at 470 umol/kg/day administered through diet for 4 days; type: functional; settings: 96 h
How it was run: (§1)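 Young male Wistar rats, 170-190 g initial weight, groups of six, given compound mixed thoroughly into Purina Lab Chow ad libitum for 4 or 10 days as stated. Daily dose calculated from food consumption and body weight. Bled by cardiac puncture at end of treatment; plasma cholesterol measured by automated procedure. Expressed as percent reduction versus simultaneous untreated control group; Student's t test.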

Rattus norvegicus [3] = assay: Increase in liver weight in Wistar rat at 470 umol/kg/day administered through diet for 4 days; type: ADME, organism-based; settings: in vivo, po, 96 h
Rattus norvegicus [4] = assay: Hypolipidemic activity in Wistar rat assessed as reduction in plasma cholesterol level at 428 umol/kg/day administered through diet for 10 days; type: functional; settings: 240 h; how it was run: as §1
Rattus norvegicus [5] = assay: Increase in cholesterol level in Wistar rat liver at 470 umol/kg/day administered through diet for 4 days; type: ADME, organism-based; settings: in vivo, po, 96 h
Rattus norvegicus [6] = assay: Hypolipidemic activity in Wistar rat assessed as reduction in plasma triglyceride level at 470 umol/kg/day administered through diet for 4 days; type: functional; settings: 96 h
Rattus norvegicus [7] = assay: Increase in cholesterol level in Wistar rat liver at 496 umol/kg/day administered through diet for 4 days; type: ADME, organism-based; settings: in vivo, po, 96 h
Rattus norvegicus [8] = assay: Hypolipidemic activity in Wistar rat assessed as reduction in plasma cholesterol level at 496 umol/kg/day administered through diet for 4 days; type: functional; settings: 96 h; how it was run: as §1
Rattus norvegicus [9] = assay: Increase in liver weight in Wistar rat at 460 umol/kg/day administered through diet for 10 days; type: ADME, organism-based; settings: in vivo, po, 240 h
Rattus norvegicus [10] = assay: Hypolipidemic activity in Wistar rat assessed as reduction in plasma cholesterol level at 460 umol/kg/day administered through diet for 10 days; type: functional; settings: 240 h; how it was run: as §1
Rattus norvegicus [11] = assay: Increase in liver weight in Wistar rat at 496 umol/kg/day administered through diet for 4 days; type: ADME, organism-based; settings: in vivo, po, 96 h
Rattus norvegicus [12] = assay: Hypolipidemic activity in Wistar rat assessed as reduction in plasma triglyceride level at 460 umol/kg/day administered through diet for 10 days; type: functional; settings: 240 h
Rattus norvegicus [13] = assay: Hypolipidemic activity in Wistar rat assessed as reduction in plasma triglyceride level at 496 umol/kg/day administered through diet for 4 days; type: functional; settings: 96 h
Rattus norvegicus [14] = assay: Increase in cholesterol level in Wistar rat liver at 460 umol/kg/day administered through diet for 10 days; type: ADME, organism-based; settings: in vivo, po, 240 h
Rattus norvegicus [15] = assay: Increase in cholesterol level in Wistar rat liver at 462 umol/kg/day administered through diet for 10 days; type: ADME, organism-based; settings: in vivo, po, 240 h
Rattus norvegicus [16] = assay: Hypolipidemic activity in Wistar rat assessed as reduction in plasma triglyceride level at 462 umol/kg/day administered through diet for 10 days; type: functional; settings: 240 h
Rattus norvegicus [17] = assay: Increase in liver weight in Wistar rat at 453 umol/kg/day administered through diet for 4 days; type: ADME, organism-based; settings: in vivo, po, 96 h
Rattus norvegicus [18] = assay: Hypolipidemic activity in Wistar rat assessed as reduction in plasma cholesterol level at 462 umol/kg/day administered through diet for 10 days; type: functional; settings: 240 h; how it was run: as §1
Rattus norvegicus [19] = assay: Increase in liver weight in Wistar rat at 462 umol/kg/day administered through diet for 10 days; type: ADME, organism-based; settings: in vivo, po, 240 h
Rattus norvegicus [20] = assay: Hypolipidemic activity in Wistar rat assessed as reduction in plasma cholesterol level at 453 umol/kg/day administered through diet for 4 days; type: functional; settings: 96 h; how it was run: as §1
Rattus norvegicus [21] = assay: Hypolipidemic activity in Wistar rat assessed as reduction in plasma triglyceride level at 453 umol/kg/day administered through diet for 4 days; type: functional; settings: 96 h
Rattus norvegicus [22] = assay: Hypolipidemic activity in Wistar rat assessed as reduction in plasma cholesterol level at 445 umol/kg/day administered through diet; type: functional
How it was run: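 Young male Wistar rats (170-190 g initial weight) in groups of six, fed test compound admixed to Purina Lab Chow ad libitum. Actual daily dose derived from recorded food intake and body weight. Cardiac puncture blood taken at end of treatment; plasma cholesterol determined by automated method. Percent reduction from concurrently run untreated controls, significance by Student's t test.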

Rattus norvegicus [23] = assay: Hypolipidemic activity in Wistar rat assessed as reduction in plasma triglyceride level at 201 umol/kg/day administered through diet for 4 days; type: functional; settings: 96 h
How it was run: (§2)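 Young male Wistar rats, 170-190 g initial weight, six per group, fed drug mixed thoroughly into Purina Lab Chow ad libitum for the stated days; daily dose calculated from food consumption and body weight. Bled by cardiac puncture at end; plasma cholesterol and triglycerides by automated procedures, expressed as percent reduction versus simultaneous untreated controls; Student's t test.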

Rattus norvegicus [24] = assay: Hypolipidemic activity in Wistar rat assessed as reduction in plasma cholesterol level at 98 umol/kg/day administered through diet for 4 days; type: functional; settings: 96 h; how it was run: as §2
Rattus norvegicus [25] = assay: Hypolipidemic activity in Wistar rat assessed as reduction in plasma triglyceride level at 98 umol/kg/day administered through diet for 4 days; type: functional; settings: 96 h
Rattus norvegicus [26] = assay: Hypolipidemic activity in Wistar rat assessed as reduction in plasma cholesterol level at 201 umol/kg/day administered through diet for 4 days; type: functional; settings: 96 h
How it was run: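 Young male Wistar rats, 170-190 g at start, in groups of six, given compound mixed into Purina Lab Chow ad libitum for 4 or 10 days as stated. Daily dose was calculated from food consumption and body weight. Plasma was taken by cardiac puncture at the end and cholesterol measured by automated procedure. Results are % reduction versus a concurrent untreated control group, with Student's t test.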

Rattus norvegicus [27] = assay: Increase in liver weight in Wistar rat at 201 umol/kg/day administered through diet for 4 days; type: ADME, organism-based; settings: in vivo, po, 96 h
Rattus norvegicus [28] = assay: Increase in cholesterol level in Wistar rat liver at 445 umol/kg/day administered through diet; type: ADME, organism-based; settings: in vivo, po
Rattus norvegicus [29] = assay: Increase in liver weight in Wistar rat at 445 umol/kg/day administered through diet; type: ADME, organism-based; settings: in vivo, po
Rattus norvegicus [30] = assay: Increase in liver weight in Wistar rat at 98 umol/kg/day administered through diet for 4 days; type: ADME, organism-based; settings: in vivo, po, 96 h
Rattus norvegicus [31] = assay: Hypolipidemic activity in Wistar rat assessed as reduction in plasma triglyceride level at 445 umol/kg/day administered through diet; type: functional
Rattus norvegicus [32] = assay: Increase in cholesterol level in Wistar rat liver at 98 umol/kg/day administered through diet for 4 days; type: ADME, organism-based; settings: in vivo, po, 96 h
Rattus norvegicus [33] = assay: Increase in cholesterol level in Wistar rat liver at 201 umol/kg/day administered through diet for 4 days; type: ADME, organism-based; settings: in vivo, po, 96 h

- Activity (Rattus norvegicus [3]): 22%
- Activity (Rattus norvegicus [5]): 22%
Structure (SMILES): CCCCCCCCCCCCOc1ccc(C(=O)O)cc1
- inhibition in vivo at 428 µmol/kg (Rattus norvegicus [1]): 31%
- inhibition in vivo at 470 µmol/kg (Rattus norvegicus [2]): 33%
- inhibition in vivo at 428 µmol/kg (Rattus norvegicus [4]): 16%
- inhibition in vivo at 470 µmol/kg (Rattus norvegicus [6]): 58%

- Activity (Rattus norvegicus [7]): 9%
- Activity (Rattus norvegicus [9]): 20%
- Activity (Rattus norvegicus [11]): 20%
- Activity (Rattus norvegicus [14]): 6%
Structure (SMILES): CCCCCCCCCCCCCOc1ccc(C(=O)OC)cc1
- inhibition in vivo at 496 µmol/kg (Rattus norvegicus [8]): 27%
- inhibition in vivo at 460 µmol/kg (Rattus norvegicus [10]): 25%
- inhibition in vivo at 460 µmol/kg (Rattus norvegicus [12]): 70%
- inhibition in vivo at 496 µmol/kg (Rattus norvegicus [13]): 31%

- Activity (Rattus norvegicus [15]): 12%
- Activity (Rattus norvegicus [17]): 0%
- Activity (Rattus norvegicus [19]): 0%
Structure (SMILES): CCCCCCCCCCCCCCOc1cccc(C(=O)OC)c1
- inhibition in vivo at 462 µmol/kg (Rattus norvegicus [16]): 59%
- inhibition in vivo at 462 µmol/kg (Rattus norvegicus [18]): 24%
- inhibition in vivo at 453 µmol/kg (Rattus norvegicus [20]): 0%
- inhibition in vivo at 453 µmol/kg (Rattus norvegicus [21]): 51%

- Activity (Rattus norvegicus [27]): 0%
- Activity (Rattus norvegicus [28]): 12%
- Activity (Rattus norvegicus [29]): 7%
- Activity (Rattus norvegicus [30]): 0%
- Activity (Rattus norvegicus [32]): 0%
- Activity (Rattus norvegicus [33]): 12%
Structure (SMILES): CCCCCCCCCCCCCCOc1ccc(C(=O)OC)cc1
- inhibition in vivo at 445 µmol/kg (Rattus norvegicus [22]): 6%
- inhibition in vivo at 201 µmol/kg (Rattus norvegicus [23]): 70%
- inhibition in vivo at 98 µmol/kg (Rattus norvegicus [24]): 27%
- inhibition in vivo at 98 µmol/kg (Rattus norvegicus [25]): 72%
- inhibition in vivo at 201 µmol/kg (Rattus norvegicus [26]): 23%
- inhibition in vivo at 445 µmol/kg (Rattus norvegicus [31]): 49%
